≈ marks a conversion by molar mass, not a printed value.
Tests used:
[1] = test system: Mycobacterium tuberculosis; assay: Antitubercular activity against Mycobacterium tuberculosis H37Rv assessed as inhibition of bacterial growth incubated for 7 days by MABA; type: functional; settings: 168 h, time 7 day
How it was run: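 Microplate alamar blue assay. H37Rv or clinical isolates were grown to late log phase in 7H9 broth with glycerol, Tween 80 and ADC, then 2 × 10⁵ CFU added to two-fold dilutions. Final range 32–0.5 μg/mL, lowered to 2–0.016 μg/mL for active compounds. 37 °C, 7 days, then alamar blue 16 h. Fluorescence 530/590 nm. MIC is the lowest concentration giving ≥90% reduction; INH and RFP were controls.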

Escherichia coli = assay: Antibacterial activity against Escherichia coli 25922 assessed as inhibition of bacterial growth incubated for 18 hrs by broth microdilution method; type: functional; settings: ATCC 25922
How it was run: (§1)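 Broth microdilution in 96-well plates. Media: cation-adjusted Mueller−Hinton broth for S. aureus, brain heart infusion for VRE, Mueller−Hinton broth for the other strains. Incubated at 37 °C for 18 h, then A600 read. Percent growth inhibition calculated against 1% DMSO vehicle.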

Bacillus subtilis = assay: Antibacterial activity against Bacillus subtilis 168 assessed as inhibition of bacterial growth incubated for 18 hrs by broth microdilution method; type: functional; how it was run: as §1
Staphylococcus aureus [2] = assay: Antibacterial activity against Staphylococcus aureus ATCC 29213 assessed as inhibition of bacterial growth incubated for 18 hrs by broth microdilution method; type: functional; how it was run: as §1
Staphylococcus aureus [3] = assay: Antibacterial activity against methicillin resistant Staphylococcus aureus assessed as bacterial growth inhibition after 18 hrs by broth microdilution method; type: functional
Staphylococcus capitis = assay: Antibacterial activity against linezolid resistant Staphylococcus capitis assessed as bacterial growth inhibition after 18 hrs by broth microdilution method; type: functional
[4] = test system: Staphylococcus epidermidis; assay: Antibacterial activity against methicillin resistant Staphylococcus epidermidis assessed as bacterial growth inhibition after 18 hrs by broth microdilution method; type: functional
Enterococcus faecium [5] = assay: Antibacterial activity against Enterococcus faecium ATCC 49624 assessed as bacterial growth inhibition after 18 hrs by broth microdilution method; type: functional; how it was run: as §1
Enterococcus = assay: Antibacterial activity against vancomycin resistant Enterococcus assessed as bacterial growth inhibition after 18 hrs by broth microdilution method; type: functional
Enterococcus faecalis [6] = assay: Antibacterial activity against Enterococcus faecalis ATCC 29212 assessed as bacterial growth inhibition after 18 hrs by broth microdilution method; type: functional; how it was run: as §1
Staphylococcus aureus [7] = assay: Antibacterial activity against vancomycin intermediate Staphylococcus aureus assessed as bacterial growth inhibition after 18 hrs by broth microdilution method; type: functional
Enterococcus faecalis [8] = assay: Antibacterial activity against linezolid resistant Enterococcus faecalis assessed as bacterial growth inhibition after 18 hrs by broth microdilution method; type: functional
Enterococcus faecium [9] = assay: Antibacterial activity against linezolid resistant Enterococcus faecium 13549 assessed as bacterial growth inhibition after 18 hrs by broth microdilution method; type: functional
[10] = Metabolic stability in pooled human liver microsomes incubated for 30 mins by LC-MS analysis; type: ADME, Microsome; settings: read-out: Stabilty
How it was run: (§2)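 Microsomes from male CD-1 mouse or pooled human, 1 mg/mL protein in 0.05 M phosphate buffer pH 7.4. Compound at final 0.1 μM with DMSO cosolvent. Incubated at 37 °C with 1 mM NADPH, or with buffer in place of NADPH. Sampled at 0 and 30 min and quenched with acetonitrile. LC−MS measurement; substrate remaining at 30 min normalized to time zero.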

[11] = Metabolic stability in CD-1 mouse liver microsomes incubated for 30 mins by LC-MS analysis; type: ADME, Microsome; how it was run: as §2
[12] = Metabolic stability in pooled human liver microsomes assessed as substrate remaining in presence of NADPH incubated for 30 mins by LC-MS analysis; type: ADME, Microsome; settings: read-out: Stabilty; how it was run: as §2
[13] = Metabolic stability in CD-1 mouse liver microsomes assessed as substrate remaining in presence of NADPH incubated for 30 mins by LC-MS analysis; type: ADME, Microsome; settings: read-out: Stabilty; how it was run: as §2
[14] = Mycobacterium tuberculosis, H37Rv, read-out: MIC

N#Cc1ccc(-c2cc3c(cc2F)O[C@H]2[C@H](CN)OC(=O)N2C3)cn1
MIC [1, 14]: 0.26 µg/mL (≈ 0.764 µM)

N#Cc1ccc(-c2ccc3c(c2)CN2C(=O)O[C@@H](CN)[C@@H]2O3)cn1
MIC (Escherichia coli): > 64 µg/mL | MIC [1, 14]: 2.94 µg/mL (≈ 9.12 µM) | MIC (Bacillus subtilis): > 64 µg/mL | MIC (Staphylococcus aureus [2]): > 64 µg/mL

CC(=O)NC[C@@H]1OC(=O)N2Cc3cc(-c4ccc(-c5nnn(C)n5)nc4)c(F)cc3O[C@@H]12
MIC (Staphylococcus aureus [3]): 0.5 µg/mL (≈ 1.14 µM) | MIC (Staphylococcus capitis): 2 µg/mL (≈ 4.55 µM) | MIC (Escherichia coli): > 64 µg/mL | MIC [1, 14]: 0.54 µg/mL (≈ 1.23 µM) | MIC [4]: 1 µg/mL (≈ 2.28 µM) | MIC (Enterococcus faecium [5]): 1 µg/mL (≈ 2.28 µM) | MIC (Bacillus subtilis): 0.125 µg/mL (≈ 0.284 µM) | MIC (Enterococcus): 0.25 µg/mL (≈ 0.569 µM) | MIC (Enterococcus faecalis [6]): 0.5 µg/mL (≈ 1.14 µM) | MIC (Staphylococcus aureus [7]): 0.5 µg/mL (≈ 1.14 µM) | MIC (Enterococcus faecalis [8]): 1 µg/mL (≈ 2.28 µM) | MIC (Enterococcus faecium [9]): 2 µg/mL (≈ 4.55 µM) | MIC (Staphylococcus aureus [2]): 0.125 µg/mL (≈ 0.284 µM)

NC[C@@H]1OC(=O)N2Cc3cc(N4CCOCC4)c(F)cc3O[C@@H]12
MIC (Escherichia coli): > 64 µg/mL | MIC [1, 14]: > 32 µg/mL | MIC (Bacillus subtilis): > 64 µg/mL | MIC (Staphylococcus aureus [2]): > 64 µg/mL

NC[C@@H]1OC(=O)N2Cc3cc(N4CCOCC4)ccc3O[C@@H]12
MIC [1, 14]: > 32 µg/mL

CC(=O)NC[C@@H]1OC(=O)N2Cc3cc(-c4ccc(C#N)nc4)ccc3O[C@@H]12
MIC (Escherichia coli): > 64 µg/mL | MIC [1, 14]: 12.2 µg/mL (≈ 33.6 µM) | MIC (Bacillus subtilis): 1 µg/mL (≈ 2.74 µM) | MIC (Staphylococcus aureus [2]): 0.5 µg/mL (≈ 1.37 µM)

CC(=O)NC[C@H]1OC(=O)N2Cc3cc(-c4ccc(C#N)nc4)c(F)cc3O[C@H]12
MIC [1, 14]: > 32 µg/mL | MIC (Staphylococcus aureus [2]): > 64 µg/mL

Cn1nnc(-c2ccc(-c3cc4c(cc3F)O[C@H]3[C@H](CN)OC(=O)N3C4)cn2)n1
MIC (Escherichia coli): > 64 µg/mL | MIC [1, 14]: 0.47 µg/mL (≈ 1.18 µM) | MIC (Bacillus subtilis): > 64 µg/mL | MIC (Staphylococcus aureus [2]): 32 µg/mL (≈ 80.5 µM)

CC(=O)NC[C@@H]1OC(=O)N2Cc3cc(N4CCOCC4)c(F)cc3O[C@@H]12
MIC (Escherichia coli): > 64 µg/mL | MIC [1, 14]: 31.7 µg/mL (≈ 86.8 µM) | MIC (Bacillus subtilis): 8 µg/mL (≈ 21.9 µM) | MIC (Staphylococcus aureus [2]): 2 µg/mL (≈ 5.47 µM)

CC(=O)NC[C@@H]1OC(=O)N2c3cc(F)c(Br)cc3OC[C@@H]12
remaining at 0.5 h [10]: 110% | Stabilty ([11]; mouse, microsomes, 0.5 h): 125% | remaining at 0.5 h [12]: 71.4% | remaining at 0.5 h [13]: 73.4%

CC(=O)NC[C@@H]1OC(=O)N2Cc3cc(Br)c(F)cc3O[C@@H]12
remaining at 0.5 h [10]: 93.8% | remaining at 0.5 h ([11]; CD-1, mouse, liver microsomes, read-out: Stabilty): 102% | remaining at 0.5 h [12]: 111% | remaining at 0.5 h [13]: 105%

CC(=O)NC[C@@H]1OC(=O)N2Cc3cc(N4CCOCC4)ccc3O[C@@H]12
MIC [1, 14]: > 32 µg/mL

CC(=O)NC[C@@H]1OC(=O)N2Cc3cc(F)c(-c4ccc(C#N)nc4)cc3O[C@@H]12 (racemic)
MIC (Escherichia coli): > 64 µg/mL | MIC [1, 14]: > 32 µg/mL | MIC (Bacillus subtilis): > 64 µg/mL | MIC (Staphylococcus aureus [2]): > 64 µg/mL

CC(=O)NC[C@@H]1OC(=O)N2Cc3cc(F)c(N4CCOCC4)cc3O[C@@H]12 (racemic)
MIC [1, 14]: > 32 µg/mL

NC[C@@H]1OC(=O)N2Cc3cc(F)c(N4CCOCC4)cc3O[C@@H]12 (racemic)
MIC [1, 14]: > 32 µg/mL

N#Cc1ccc(-c2cc3c(cc2F)CN2C(=O)O[C@@H](CN)[C@@H]2O3)cn1 (racemic)
MIC (Escherichia coli): > 64 µg/mL | MIC [1, 14]: > 32 µg/mL | MIC (Bacillus subtilis): > 64 µg/mL | MIC (Staphylococcus aureus [2]): > 64 µg/mL

CC(=O)NCC1OC(=O)N2Cc3cc(-c4ccc(C#N)nc4)c(F)cc3OC12 (racemic; cis)
MIC [1]: 15.51 µg/mL (≈ 40.6 µM)

CC(=O)NCC1OC(=O)N2Cc3cc(-c4ccc(C#N)nc4)c(F)cc3OC12 (racemic; trans)
MIC [1]: 1.58 µg/mL (≈ 4.13 µM)

CC1(C)S[C@@H]2[C@H](NC(=O)[C@H](N)c3ccccc3)C(=O)N2[C@H]1C(=O)O [AMPICILLIN]
MIC (Staphylococcus aureus [3]): > 32 µg/mL | MIC [4]: > 32 µg/mL | MIC (Bacillus subtilis): 0.25 µg/mL (≈ 0.715 µM) | MIC (Staphylococcus aureus [2]): 0.25 µg/mL (≈ 0.715 µM)

CC(=O)NC[C@H]1CN(c2ccc(N3CCOCC3)c(F)c2)C(=O)O1 [LINEZOLID]
MIC (Staphylococcus capitis): ≥ 16 µg/mL | MIC (Escherichia coli): > 64 µg/mL | MIC [1, 14]: 0.88 µg/mL (≈ 2.61 µM) | MIC (Enterococcus faecium [5]): 2 µg/mL (≈ 5.93 µM) | MIC (Bacillus subtilis): 0.25 µg/mL (≈ 0.741 µM) | MIC (Enterococcus faecium [9]): 8 µg/mL (≈ 23.7 µM) | MIC (Staphylococcus aureus [2]): 0.125 µg/mL (≈ 0.371 µM)

CN[C@H](CC(C)C)C(=O)N[C@H]1C(=O)N[C@@H](CC(N)=O)C(=O)N[C@H]2C(=O)N[C@H]3C(=O)N[C@H](C(=O)N[C@H](C(=O)O)c4cc(O)cc(O)c4-c4cc3ccc4O)[C@H](O)c3ccc(c(Cl)c3)Oc3cc2cc(c3O[C@@H]2O[C@H](CO)[C@@H](O)[C@H](O)[C@H]2O[C@H]2C[C@](C)(N)[C@H](O)[C@H](C)O2)Oc2ccc(cc2Cl)[C@H]1O [VANCOMYCIN]
MIC (Escherichia coli): 64 µg/mL (≈ 44.2 µM) | MIC [4]: < 2 µg/mL | MIC (Bacillus subtilis): 0.25 µg/mL (≈ 0.173 µM) | MIC (Enterococcus): > 32 µg/mL | MIC (Staphylococcus aureus [7]): > 32 µg/mL
